Measured values pooled from the literature.
Compare with care: the assays were run in different laboratories.
GLP1R: Glucagon-like peptide 1 receptor (GLP1R, Homo sapiens, UniProt P43220)
DRD3: D(3) dopamine receptor (DRD3, Homo sapiens, UniProt P35462)

Compound | target | assay | quantity | value
O=C(O[C@@H]1Cc2c(O)cc(O)cc2O[C@@H]1c1cc(O)c(O)c(O)c1)c1cc(O)c(O)c(O)c1 | Maltase-glucoamylase (Homo sapiens, UniProt O43451) | enzyme activity, inhibitor | Ki | 5.93 µM
CC[C@H](C)[C@H](NC(=O)[C@H](CC(C)C)NC(=O)[C@H](Cc1c[nH]c2ccccc12)NC(=O)[C@H](CC(=O)O)NC(=O)[C@@H](NC(=O)[C@H](Cc1ccccc1)NC(=O)[C@H](CCC(=O)O)NC(=O)[C@H](CCCCN)NC(=O)[C@H](C)NC(=O)[C@H](C)NC(=O)[C@H](CCCCN)NC(=O)[C@H](CCC(=O)O)NC(=O)[C@H](CC(=O)O)NC(=O)[C@H](CC(C)C)NC(=O)[C@H](Cc1c[nH]cn1)NC(=O)[C@H](CCC(N)=O)NC(=O)[C@@H](NC(=O)[C@@H](NC(=O)[C@H](CC(=O)O)NC(=O)[C@H](CO)NC(=O)[C@@H](NC(=O)[C@H](Cc1ccccc1)NC(=O)[C@@H](NC(=O)CNC(=O)[C@H](CCC(=O)O)NC(=O)[C@H](C)NC(=O)[C@@H](N)Cc1c[nH]cn1)[C@@H](C)O)[C@@H](C)O)C(C)C)[C@@H](C)O)[C@@H](C)CC)C(=O)N[C@@H](CC(N)=O)C(=O)NCC(=O)NCC(=O)N1CCC[C@H]1C(=O)O | GLP1R | reporter gene, agonist, luciferase | EC50 | 0.000449 µM
COc1cc(N)c(Cl)cc1C(=O)NC1CCN(CCCOc2ccc(F)cc2)CC1OC (stereo not drawn) | DRD3 | ligand displacement, radioligand | IC50 | 6.32 µM
CC(C)C[C@H](NC(=O)[C@H](Cc1c[nH]c2ccccc12)NC(=O)[C@H](C)NC(=O)[C@@H](NC(=O)[C@H](Cc1ccccc1)NC(=O)[C@H](CO)NC(=O)[C@H](CCC(N)=O)NC(=O)[C@H](C)NC(=O)[C@H](C)NC(=O)[C@H](CCC(N)=O)NC(=O)[C@H](CC(=O)O)NC(=O)[C@H](CCC(N)=O)NC(=O)[C@H](CC(C)C)NC(=O)[C@H](Cc1ccc(O)cc1)NC(=O)[C@H](CO)NC(=O)[C@H](CO)NC(=O)[C@@H](NC(=O)[C@H](CC(=O)O)NC(=O)[C@H](CO)NC(=O)[C@@H](NC(=O)[C@H](Cc1ccc(O)cc1)NC(=O)[C@@H](NC(=O)CNC(=O)[C@H](CCC(=O)O)NC(=O)[C@H](C)NC(=O)[C@@H](N)Cc1c[nH]cn1)[C@@H](C)O)[C@@H](C)O)C(C)C)C(C)C)C(=O)N[C@@H](CCCCN)C(=O)N[C@@H](CO)C(=O)NCC(=O)N[C@@H](CCC(N)=O)C(=O)N1CCC[C@H]1C(=O)O | GLP1R | reporter gene, agonist, luciferase | EC50 | 0.0295 µM
CO[C@H]1C[C@H](O[C@H]2[C@H](C)O[C@@H](O[C@@H]3/C(C)=C/C[C@@H]4C[C@@H](C[C@]5(C=C[C@H](C)[C@@H](C6CCCCC6)O5)O4)OC(=O)[C@@H]4C=C(C)[C@@H](O)[C@H]5OC/C(=C\C=C\[C@@H]3C)[C@]54O)C[C@@H]2OC)O[C@@H](C)[C@@H]1O | Nuclear receptor subfamily 1 group I member 3 (Homo sapiens, UniProt Q14994) | reporter gene, antagonist | IC50 | 43.2 µM
C[C@@H](NC(=O)[C@@H](N)Cc1ccc(O)cc1)C(=O)NCC(=O)N[C@@H](Cc1ccccc1)C(=O)N(C)CCC[C@@]1(c2ccc(F)cc2)OCc2cc(C#N)ccc21 | DRD3 | ligand displacement, radioligand | Ki | > 10 µM
CC(C)[C@@H]1NC(=O)[C@H](CO)NC(=O)[C@H](CO)NC(=O)[C@H](CO)N(C)C(=O)[C@H](CC(=O)O)NC(=O)[C@H](CO)NC(=O)[C@H](Cc2ccccc2)NC(=O)CSC[C@@H](C(=O)NCC(N)=O)NC(=O)[C@H](CC(N)=O)NC(=O)[C@H](CCCNC(=N)N)NC(=O)[C@H](C)NC(=O)[C@H](Cc2ccc(-c3ccccc3)cc2)NC(=O)[C@H](CC(N)=O)NC(=O)[C@@H]2CCCN2C1=O | Protein Mdm4 (MDM4, Homo sapiens, UniProt O15151) | ligand displacement, TR-FRET | IC50 | > 10 µM
C[C@H]1COCCN1c1nc(NCc2cccnc2C(F)(F)F)c2cccnc2n1 | A-type voltage-gated potassium channel KCND3 (KCND3, Homo sapiens, UniProt Q9UK17) | ion current, inhibitor | IC50 | > 33 µM
Cc1cccc(-c2ccnc3c(C(N)=O)cnn23)c1 | Toll-like receptor 8 (TLR8, Homo sapiens, UniProt Q9NR97) | reporter gene | IC50 | 0.067 µM
